Screens: PubChem BioAssay, several laboratories
An excerpt weighted towards active compounds, which were near 4.1% of everything screened.
KCNK9 block: inhibitors of human KCNK9 two-pore domain potassium channel. HEK293 KCNK9, FluxOR thallium flux fluorescence; stronger effect = lower value. Q9NPC2. actives 1.2% (n = 310,000). AID 488922. B-score at 10 µM;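 active = ratio B-score over 3 SD below the library mean, with starting fluorescence within 5 SD of its mean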;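 note: negative B-score means less thallium flux so channel inhibition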
KCC2 mod: modulates chloride dependent transport by human KCC2. AID 1456. actives 2.2% (n = 190,000). KCC2 cells, thallium flux FluoZin-2 fluorescence. Q9H2X9. B-score of Tl+ flux slope (higher = more flux/activation; lower = inhibition) at 10 µM;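 active = thallium flux slope and its plate-corrected score both differing from the plate sample mean at a set confidence after two filtering rounds, in either direction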;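 note: slope of fluorescence scaled to starting intensity during 10 to 20 s after thallium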
hERG protect: shields human hERG channel from block by proarrhythmic agents. Q12809. CHO-hERG, FluxOR thallium flux, dofetilide IC70 present. activation (rescue from dofetilide block), less the hit threshold, % at 10 µM. actives 0.51% (n = 310,000). AID 1511;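 active = activation above the mean of controls blocked by dofetilide plus 5 SD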;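 note: thallium influx through hERG after potassium depolarization seen as dye fluorescence rise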
KCNQ1 act: potentiators or activators of human KCNQ1 potassium channel. actives 0.35% (n = 310,000). P51787. B-score at 10 µM. CHO-K1 KCNQ1, thallium flux FluxOR fluorescence; stronger effect = higher value;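 active = fluorescence ratio B-score, a plate-corrected score, at least three library SD, with initial intensity B-score within 5 SD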
Target sequence (P51787 whole entry, looked up): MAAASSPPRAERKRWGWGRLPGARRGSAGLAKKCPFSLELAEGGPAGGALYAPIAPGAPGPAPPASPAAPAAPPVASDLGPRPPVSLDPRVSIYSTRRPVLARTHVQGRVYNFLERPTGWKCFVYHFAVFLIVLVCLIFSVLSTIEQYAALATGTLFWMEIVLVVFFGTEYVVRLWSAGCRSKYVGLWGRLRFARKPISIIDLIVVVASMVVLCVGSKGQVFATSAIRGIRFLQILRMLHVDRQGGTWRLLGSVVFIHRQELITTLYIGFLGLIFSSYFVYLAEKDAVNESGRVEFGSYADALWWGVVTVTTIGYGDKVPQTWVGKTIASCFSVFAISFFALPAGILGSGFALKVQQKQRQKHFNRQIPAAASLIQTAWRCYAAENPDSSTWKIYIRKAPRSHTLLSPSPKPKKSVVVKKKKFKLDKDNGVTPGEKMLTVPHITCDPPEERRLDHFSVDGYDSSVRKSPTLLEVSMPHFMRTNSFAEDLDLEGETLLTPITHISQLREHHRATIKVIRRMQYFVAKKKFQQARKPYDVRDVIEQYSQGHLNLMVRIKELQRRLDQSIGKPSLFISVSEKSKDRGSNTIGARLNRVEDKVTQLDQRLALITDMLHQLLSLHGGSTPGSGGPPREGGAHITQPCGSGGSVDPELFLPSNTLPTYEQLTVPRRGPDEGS
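Assay system: CHO-K1 cells stably expressing KCNQ1. Medium: assay buffer for compound exposure, DMSO matched across wells. Timing: 37 °C overnight plating, 90-min dark dye load, 20-min compound pretreatment. Signal: kinetic FluxOR fluorescence, 10 s baseline plus 110 s post-stimulus.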
KCNK3 inh: human KCNK3 channel inhibition, primary screen; actives 0.84% (n = 340,000); B-score at 10 µM; CHO-KCNK3 thallium flux, FluxOR fluorescence; stronger effect = lower value; O14649;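 active = B-score under library mean minus 4 SD, starting fluorescence ratio at most library mean plus 5 SD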;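 note: more negative B-score means stronger inhibition of thallium flux through KCNK3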
KCNQ1 block: blocks the human KCNQ1 potassium channel; AID 2642; actives 1.3% (n = 310,000); B-score at 10 µM; CHO-K1 KCNQ1, FluxOR thallium flux fluorescence; stronger effect = higher value; P51787;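 active = compounds whose thallium flux B-score, printed positive for inhibition, exceeds three library SD while starting fluorescence stays within three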;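 note: channel opened by potassium depolarization with thallium stimulus after 20 min compound exposure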
KCC2 sec1: KCC2 (human) modulation, secondary assay. shares compounds with KCC2 mod. HEK293-KCC2, thallium flux, FluoZin2 fluorescence; stronger effect = higher value. normalised thallium flux (F/F0 slope) at 10 µM. actives 15% (n = 3,700). AID 1713;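 active = thallium flux slope above the same plate's solvent-only control mean plus 3 SD; inconclusive = the two replicate wells disagree; inactive = no significant difference from solvent-only control wells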
KCC2 bumet counter: thallium flux persisting under bumetanide in KCC2 cells, counter-screen secondary assay | shares compounds with KCC2 mod | HEK293-KCC2 + bumetanide/ouabain, thallium flux FluoZin2; stronger effect = higher value | normalized thallium flux at 10 µM | actives 49% (n = 3,700);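 active = thallium entry rate above the same plate's blocked-transporter control wells by more than 3 SD; inconclusive = the two repeat wells disagree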;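 note: raw slope of fluorescence over initial fluorescence between 10 and 20 s after thallium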
KCC2 secondary2: confirmation of human KCC2 transport modulators | normalized thallium flux at 10 µM | shares compounds with KCC2 mod | AID 1715 | HEK293-KCC2, thallium flux FluoZin2 fluorescence; actives lie on both sides; F/F0 rise rate, 10–20 s post-thallium | actives 23% (n = 3,700);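 active = thallium flux slope more than 3 SD above or below the plate's solvent-only control mean, mostly below; inconclusive = the two repeat wells disagreed; inactive = no significant shift from solvent-only controls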;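 note: raw slope with 0.1% DMSO as baseline and bumetanide as block control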
HEK293 Tl flux: counter-screen for KCC2 modulators: effect in parental HEK293 cells | shares compounds with KCC2 mod | thallium flux FluoZin2, ouabain; baseline-ratio fluorescence slope, 10–20 s after thallium | thallium flux rate (normalised fluorescence) at 10 µM | actives 46% (n = 3,700);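 active = thallium flux rate significantly above the same plate's solvent-only control wells, beyond their mean plus 3 SD; inconclusive = the two replicate wells gave conflicting results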
KCC2 ouabain: confirmation of human KCC2 modulators with ouabain; shares compounds with KCC2 mod; HEK293-KCC2, thallium flux FluoZin2 fluorescence; bidirectional: low = inhibitor, high = activator; actives 48% (n = 3,700); raw Tl+ flux slope (below DMSO = inhibition, above = activation) at 10 µM;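 active = thallium flux slope beyond 3 SD from same-plate DMSO control mean in most replicates, usually higher, sometimes lower; inconclusive = repeat tests gave conflicting results; inactive = no significant difference from controls in most replicates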;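 note: slope of initial-normalized fluorescence between seconds 10 and 20 after thallium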
HEK counter2: acts in parental HEK cells, second KCC2 counter-screen. thallium flux slope at 10 µM. AID 1718. actives 33% (n = 3,700). HEK293 parental, thallium flux FluoZin-2 fluorescence slope. shares compounds with KCC2 mod;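 active = thallium flux slope above the same plate's solvent-control mean plus 3 SD in both duplicate wells; inconclusive = duplicate wells that disagreed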;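 note: run without ouabain in cells lacking the KCC2 cotransporter; slope of fluorescence scaled to its starting value between 10 and 20 s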
Active calls of the source: *.

`O=C(CSc1nnc(-c2ccco2)n1Cc1ccccc1)c1ccccc1` gave KCNK9 block inactive, KCC2 mod -8.24*, hERG protect -13.2, KCNQ1 act inactive, KCNK3 inh inactive, KCNQ1 block inactive, KCC2 sec1 0.0066, KCC2 bumet counter 0.00473, KCC2 secondary2 inconclusive, HEK293 Tl flux inconclusive, KCC2 ouabain 0.0154* and HEK counter2 0.0103.
`CC(C)CC(NC(=O)/C(=C/c1ccco1)NC(=O)c1ccc(Br)o1)C(=O)O` (stereo not drawn) gave KCNK9 block inactive, hERG protect -1.5, KCNQ1 act inactive, KCNK3 inh inactive and KCNQ1 block inactive.
For COc1ccc(C2=NN(C(=O)CCC(=O)O)C(c3ccccc3F)C2)cc1 (stereo not drawn) the results were KCNK9 block inactive, hERG protect -8.7, KCNQ1 act inactive, KCNK3 inh inactive and KCNQ1 block inactive.
Screening Cc1cccc(-n2ncc3c2CCCC3NC(=O)C2=CC(=O)CC(C)(C)O2)c1C (stereo not drawn) returned KCNK9 block inactive, hERG protect -15.2, KCNQ1 act inactive, KCNK3 inh inactive and KCNQ1 block inactive.
`CCOc1ccccc1NC(=O)CSc1nccn1-c1ccccc1` gave KCNK9 block inactive, KCC2 mod -4.78*, hERG protect -15.3, KCNQ1 act inactive, KCNK3 inh inactive, KCNQ1 block inactive, KCC2 sec1 0.0166, KCC2 bumet counter inconclusive, KCC2 secondary2 0.0246*, HEK293 Tl flux 0.0046*, KCC2 ouabain 0.0127* and HEK counter2 0.00711*.
For O=c1c2ccc(Cl)cc2[nH]c(=S)n1Cc1cccnc1 the results were KCNK9 block inactive, KCC2 mod 3.56*, hERG protect -7.7, KCNQ1 act inactive, KCNK3 inh inactive, KCNQ1 block inactive, KCC2 sec1 0.0129*, KCC2 bumet counter 0.0297*, KCC2 secondary2 0.0345, HEK293 Tl flux 0.0153*, KCC2 ouabain 0.0284 and HEK counter2 0.0115*.
O=c1cc(CN2CCN(CCO)CC2)c2cc3c(cc2o1)CCC3 was read as KCNK9 block inactive, hERG protect -12.6, KCNQ1 act inactive, KCNK3 inh inactive and KCNQ1 block inactive.
`CN1CCN(S(=O)(=O)c2ccc(NC(=O)Cc3ccc([N+](=O)[O-])cc3)cc2)CC1` gave KCNK9 block inactive, hERG protect -9.6, KCNQ1 act inactive, KCNK3 inh inactive and KCNQ1 block inactive.
Screening S=c1[nH]cnc2scc(-c3ccc(Cl)cc3)c12 returned KCNK9 block inactive, KCC2 mod 181*, hERG protect 23.4*, KCNQ1 act 19*, KCNK3 inh inactive, KCNQ1 block inactive, KCC2 sec1 0.0627*, KCC2 bumet counter 0.168*, KCC2 secondary2 0.0578*, HEK293 Tl flux inconclusive, KCC2 ouabain 0.117* and HEK counter2 0.0624*.
`COc1ccc(NC(=O)CC2C(=O)N(C)C(=S)N2Cc2ccc3c(c2)OCO3)cc1` (stereo not drawn) gave KCNK9 block inactive, KCC2 mod 7.34*, hERG protect -6.0, KCNQ1 act inactive, KCNK3 inh inactive, KCNQ1 block inactive, KCC2 sec1 0.00813, KCC2 bumet counter 0.006, KCC2 secondary2 0.0334, HEK293 Tl flux 0.00407, KCC2 ouabain 0.0186 and HEK counter2 0.0116.
Cc1ccc2c(c1)CCCN2S(=O)(=O)c1cccc(C(=O)Nc2ccccc2C(=O)O)c1 was read as KCNK9 block inactive, hERG protect -27.2, KCNQ1 act inactive, KCNK3 inh inactive and KCNQ1 block inactive.
CN(Cc1ccccc1)C(=O)COC(=O)c1cc(NS(=O)(=O)c2cccs2)ccc1O was read as KCNK9 block inactive, KCC2 mod -3.48*, hERG protect -29.3, KCNQ1 act inactive, KCNK3 inh inactive, KCNQ1 block inactive, KCC2 sec1 0.0175, KCC2 bumet counter 0.0046, KCC2 secondary2 0.0219*, HEK293 Tl flux 0.00665, KCC2 ouabain 0.0142 and HEK counter2 0.0101.
For C=CCn1c(SCc2ccc(C(=O)O)cc2)nc2sc(C)c(C)c2c1=O the results were KCNK9 block inactive, KCC2 mod 46.3*, hERG protect 8.2*, KCNQ1 act 16*, KCNK3 inh inactive, KCNQ1 block inactive, KCC2 sec1 0.0212*, KCC2 bumet counter 0.0533*, KCC2 secondary2 inconclusive, HEK293 Tl flux 0.0348*, KCC2 ouabain 0.0498* and HEK counter2 0.014*.
C/C(=N\Nc1ccc(S(=O)(=O)N2CCCCC2)cn1)c1cccc(Br)c1 was read as KCNK3 inh inactive.
`CCC(C)c1ccc(NC(=O)NCCN2CCCCC2)cc1` (stereo not drawn) gave KCNK9 block inactive, hERG protect -4.1, KCNQ1 act inactive, KCNK3 inh inactive and KCNQ1 block inactive.
For COc1ccc(OC)c(NC(=O)C2CCCN(S(=O)(=O)c3cccc4nsnc34)C2)c1 (stereo not drawn) the results were KCNK9 block inactive, hERG protect -2.5, KCNQ1 act inactive, KCNK3 inh inactive and KCNQ1 block inactive.
CC(C)CC(OC(=O)c1nsc(Cl)c1Cl)C(=O)NCc1cccs1 (stereo not drawn) was read as KCNK9 block inactive, KCC2 mod -3.69*, hERG protect -2.2, KCNQ1 act inactive, KCNK3 inh inactive, KCNQ1 block inactive, KCC2 sec1 0.00608, KCC2 bumet counter 0.00423, KCC2 secondary2 0.0278, HEK293 Tl flux 0.00697, KCC2 ouabain 0.0176 and HEK counter2 0.0097.
`COC(=O)CSc1nnc(SCc2ccc(Cl)cc2)s1` gave KCNK9 block inactive, KCC2 mod -1.23, hERG protect -10.8, KCNQ1 act inactive, KCNK3 inh inactive and KCNQ1 block inactive.
